The EternaBench riboswitch data

How the values were obtained:
MS2 coat protein [1] = test: apparent Kd, MS2 coat protein; higher = weaker binding; RNA-MaP array; tryptophan 2.4 mM where present
Summary of the method: (§1)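 Green signal was scaled to red-channel RNA signal and control-cluster median Fmax, and the apparent Kd was taken as the median of filtered per-cluster binding-curve fits. The binding series used SNAP-549-labelled MS2 coat protein from 0.7 or 1.5 nM, doubling to 3 µM, on designs transcribed by stalled E. coli RNA polymerase on Illumina sequencing-chip clusters. Each series ran without and then with constant ligand in 100 mM Tris-HCl pH 7.5, 80 mM KCl, 4 mM MgCl2, BSA, DTT, yeast tRNA and Tween-20.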

MS2 coat protein [2] = test: apparent Kd, MS2 coat protein; higher = weaker binding; RNA-MaP array; theophylline 2 mM where present
Summary of the method: as §1

[3] = designed as: ON switch for tryptophan, no ligand
[4] = ligand present: tryptophan, designed as: ON switch for tryptophan
[5] = designed as: OFF switch for tryptophan, no ligand
[6] = ligand present: tryptophan, designed as: OFF switch for tryptophan
[7] = designed as: OFF switch for theophylline, no ligand
[8] = ligand present: theophylline, designed as: OFF switch for theophylline
[9] = designed as: ON switch for theophylline, no ligand
[10] = ligand present: theophylline, designed as: ON switch for theophylline

## GGUAUAUAGGCGGCCGCCACUGAUUUUCAUAUAUAUAUAACAUGAGGAUCACCCAUGUAGAUAUACAGGACCGGGCCUAUAUAUU
MS2 coat protein [1]; [3]
  apparent Kd: 14.9 nM
MS2 coat protein [1]; [4]
  apparent Kd: 12.8 nM

## AAUCGUAAGGCGGCCGCCACUACACAUGAGGAUCACCCAUGUCUCGCAGGCUUGCGUUGGGAUAGUAGGACCGGGCCAGUAAUAA
MS2 coat protein [1]; [5]
  apparent Kd: 25.1 nM
MS2 coat protein [1]; [6]
  apparent Kd: 21.8 nM

## AAUGUAUGGCACAUGAGGAUCACCCAUGUGCGAGGACCGGUACGGCCGCCACUCGGUCGUGGGUUCUUAUUACUAUACAUUAAUG
MS2 coat protein [1]; [5]
  apparent Kd: 10.7 nM
MS2 coat protein [1]; [6]
  apparent Kd: 12.3 nM

## ACAUUGCGCUCGGCCGCCACUGCCUUAUGAUUAUAAGGAUUAAUGAACAUGAGGAUCACCCAUGUCAGGACCGGGAGCGAACCAU
MS2 coat protein [1]; [3]
  apparent Kd: 13.7 nM
MS2 coat protein [1]; [4]
  apparent Kd: 13.4 nM

## GGAGCUACGUCGGCCGCCACUAGCGGAUAUUACGUGUACAUGAGGAUCACCCAUGUAAUACGGUUUAGGACCGGGACGUAGCUCC
MS2 coat protein [1]; [5]
  apparent Kd: 17.3 nM
MS2 coat protein [1]; [6]
  apparent Kd: 16.5 nM

## CCUAUGCAGUCGGCCGCCACUGAGUCCUCAAUAAUAAAUUAAUAAACAUGAGGAUCACCCAUGUACAGGACCGGGACUGUAUAGG
MS2 coat protein [1]; [5]
  apparent Kd: 314 nM
MS2 coat protein [1]; [6]
  apparent Kd: 373 nM

## CUAAUUAAAUCGGCCGCCACUUACUCAUGAGGUAACAACAUGAGGAUCACCCAUGUUUGAGGAUCAAGGACCGGGAUUUAAUUAG
MS2 coat protein [1]; [3]
  apparent Kd: 28.9 nM
MS2 coat protein [1]; [4]
  apparent Kd: 18.2 nM

## GGAUCAGGAUCGGCCGCCACUGAUAGUGAUCCAACGACAUGAGGAUCACCCAUGUACAUUUUAAUCAGGACCGGGAUCAAGUUCC
MS2 coat protein [1]; [5]
  apparent Kd: 129 nM
MS2 coat protein [1]; [6]
  apparent Kd: 209 nM

## AUGGUCGACGAUCUGCGAAAAGCAGAUCGACGAGGACCGGUACGGCCGCCACUCGUGUUUAUUUAACAUGAGGAUCACCCAUGUA
MS2 coat protein [1]; [3]
  apparent Kd: 80.2 nM
MS2 coat protein [1]; [4]
  apparent Kd: 22.3 nM

## GCAUCCUAGUCGGCCGCCACUGCAACAUGAGGAUCACCCAUGUCUGUAUGUGAUCCAUGCAGUAGCAGGACCGGGACUAGGAUGC
MS2 coat protein [1]; [3]
  apparent Kd: 501 nM
MS2 coat protein [1]; [4]
  apparent Kd: 130 nM

## AGAGCAUUGACGGCCGCCACUCGUGUCACAUGAGGAUCACCCAUGUGAUGGGUGAUAGCCCGGUUGAGGACCGGGUCAAUGCUCA
MS2 coat protein [1]; [3]
  apparent Kd: 13.7 nM
MS2 coat protein [1]; [4]
  apparent Kd: 19.2 nM

## UGUCAUGGAAACAUGACUGGUUCUACCGGUCGAGGACCGGUACGGCCGCCACUCGAUUGGUGGCACAUGAGGAUCACCCAUGUUA
MS2 coat protein [1]; [3]
  apparent Kd: 28.2 nM
MS2 coat protein [1]; [4]
  apparent Kd: 30 nM

## CUGCCUGCCUCACAUGAGGAUCACCCAUGUCGAGGACCGGUACGGCCGCCACUCGUCGUCGGUAAUACAGGCAUUGAAUAAUAUA
MS2 coat protein [1]; [5]
  apparent Kd: 10.3 nM
MS2 coat protein [1]; [6]
  apparent Kd: 37.5 nM

## UGAUACCAGUCGGCCGCCACUACAUGAGGAUCACCCAUGUAUCCUCAACUGCUAGAUACUAGCAGUAGGACCGGGACUGGUAUCU
MS2 coat protein [1]; [5]
  apparent Kd: 307 nM
MS2 coat protein [1]; [6]
  apparent Kd: 1150 nM

## UACAUGAGGAUCACCCAUGUAUUGCCGGUACGAGGACCGGUACGGCCGCCACUCGGAGCAUGAGGAUCACCCAUGUGCUGCUAUG
MS2 coat protein [1]; [3]
  apparent Kd: 66.2 nM
MS2 coat protein [1]; [4]
  apparent Kd: 51.8 nM

## GAGUAGUAGACGGCCGCCACUAAACAUGAGGAUCACCCAUGUAGUGAUCCGUUACCUAGCGUAGAUAGGACCGGGUCAGAUAGUA
MS2 coat protein [1]; [5]
  apparent Kd: 26 nM
MS2 coat protein [1]; [6]
  apparent Kd: 29.2 nM

## AAUACCGGAUCGGCCGCCACUGGUUGGCCCUGUGUACAUGAGGAUCACCCAUGUCCAUCCCAAGCCAGGACCGGGAUCUUUGUGU
MS2 coat protein [1]; [3]
  apparent Kd: 16.7 nM
MS2 coat protein [1]; [4]
  apparent Kd: 10.1 nM

## ACAUGAGGAUCACCCAUGUUAAACAGGGUGCGAGGACCGGUACGGCCGCCACUCGGACAUUAUUACGAGUGAAUGGUAACGAUGU
MS2 coat protein [1]; [5]
  apparent Kd: 19.9 nM
MS2 coat protein [1]; [6]
  apparent Kd: 20 nM

## AGAUUCGACACGGCCGCCACUUGUGGUGGAUUAUCCUAUGUCGAACAUGAGGAUCACCCAUGUACAAGGACCGGGUGUUGAGUCU
MS2 coat protein [1]; [5]
  apparent Kd: 401 nM
MS2 coat protein [1]; [6]
  apparent Kd: 119 nM

## AGACAUGUAAGAUAAAUGACUUAUACAGAUACCAGACUAGUCAAUGUCCCUUGGCAGCUGCAUAACAUGAGGAUCACCCAUGUAA
MS2 coat protein [2]; [7]
  apparent Kd: 26.7 nM
MS2 coat protein [2]; [8]
  apparent Kd: 32.7 nM

## GGGUGCGGGAUAGAUACCAGUGCCUUAAAAUAGGCACAUGAGGAUCACCCAUGUACCGGGCGCCCUUGGCAGCUAGUACCAUCCA
MS2 coat protein [2]; [9]
  apparent Kd: 127 nM
MS2 coat protein [2]; [10]
  apparent Kd: 181 nM

## UCGUGUGUUUCGGAUACCAGUGAAAUCGAUACAUGAGGAUCACCCAUGUGAGAGGAUGUACACCCUUGGCAGCUGUCUGUAUCUG
MS2 coat protein [2]; [9]
  apparent Kd: 13.1 nM
MS2 coat protein [2]; [10]
  apparent Kd: 13.7 nM

## GCCAGACAUGAGGAUCACCCAUGUAGCGAUACCAGCUCUGUUGUGAGCCCUUGGCAGCGCACUGGCAUCGUAGGUGAUCCAAUAA
MS2 coat protein [2]; [9]
  apparent Kd: 75.2 nM
MS2 coat protein [2]; [10]
  apparent Kd: 187 nM

## CUGCCAUGCAGAGAUACCAGUGCGCUCAGCACAUGAGGAUCACCCAUGUCGGCUGCCGAUCACCCUUGGCAGCUCUGCAUGGCAG
MS2 coat protein [2]; [9]
  apparent Kd: 11.4 nM
MS2 coat protein [2]; [10]
  apparent Kd: 9.11 nM

## GCAUGUGGAGUCUUACUAGAGAGGACAGAUACCAGUAAGAUGUGAUACCCUUGGCAGCUGCGAUUUACAUGAGGAUCACCCAUGU
MS2 coat protein [2]; [7]
  apparent Kd: 21.5 nM
MS2 coat protein [2]; [8]
  apparent Kd: 24.2 nM

## GAGCUGAUGUAGAGAAUAAAUAUAAGAGAUACCAGUACAGAAAUGUACCCUUGGCAGCUCAACUUUACAUGAGGAUCACCCAUGU
MS2 coat protein [2]; [7]
  apparent Kd: 13.9 nM
MS2 coat protein [2]; [8]
  apparent Kd: 18.8 nM

## CUCGGUUGAUCCUAGCUGCCGAGAGGUGAUACCAGCAUCGAAAGAUGCCCUUGGCAGCACCAACAUGAGGAUCACCCAUGUAAUA
MS2 coat protein [2]; [9]
  apparent Kd: 55.1 nM
MS2 coat protein [2]; [10]
  apparent Kd: 483 nM

## CAUUAAGUAACUGAUACCAGUGUACUGACAUGAGGAUCACCCAUGUUGGGUUUUGUUGUACACCCUUGGCAGCAGAAUCUUAAUG
MS2 coat protein [2]; [7]
  apparent Kd: 68.7 nM
MS2 coat protein [2]; [8]
  apparent Kd: 95.5 nM

## UUAAUGGAGCUUUAAUUUACGAUUUCUGAUACCAGUGUUUCAUUUCACCCUUGGCAGCAGUGACAUGAGGAUCACCCAUGUAAUA
MS2 coat protein [2]; [9]
  apparent Kd: 25.4 nM
MS2 coat protein [2]; [10]
  apparent Kd: 23.5 nM

## AGAAUAACACAUGAGGAUCACCCAUGUGAUACCAGCUAGGAAACUAGCCCUUGGCAGCACAUAAGGUGAUCCAGCUGCCAAGAAU
MS2 coat protein [2]; [7]
  apparent Kd: 137 nM
MS2 coat protein [2]; [8]
  apparent Kd: 74.9 nM

## ACCUCACUCUCUGAUACCAGCUAAUAACAUGAGGAUCACCCAUGUCAGACUUGUAUUGAUAGCCCUUGGCAGCAGAGGUAACUGC
MS2 coat protein [2]; [7]
  apparent Kd: 9.39 nM
MS2 coat protein [2]; [8]
  apparent Kd: 11.3 nM

## GUAUGGAAACAUACUUGGGUAUCAUGAGAUACCAGUACAGAAAUGUACCCUUGGCAGCUCAAGCAUACAUGAGGAUCACCCAUGU
MS2 coat protein [2]; [7]
  apparent Kd: 18 nM
MS2 coat protein [2]; [8]
  apparent Kd: 27.1 nM

## UUACAUGAGGAUCACCCAUGUCAUAAUGAUACCAGAUAGUUAAUGAUCCCUUGGCAGCAUAAUACCUAGACAUUUAAGUCAUAGG
MS2 coat protein [2]; [9]
  apparent Kd: 83.1 nM
MS2 coat protein [2]; [10]
  apparent Kd: 41 nM

## ACAUGAGGAUCACCCAUGUUCCUCAUUGAUACCAGUGAAUUUAGACGCCCUUGGCAGCGAGUUUUUUUAUAAGAUUUUUUUUUUU
MS2 coat protein [2]; [7]
  apparent Kd: 626 nM
MS2 coat protein [2]; [8]
  apparent Kd: 1320 nM

## UGUACAUGAGGAUCACCCAUGUUACAUGAUACCAGACAUGAGAGUGUCCCUUGGCAGCAUGGAGCUGAUACGGCGGGAAGCCGGA
MS2 coat protein [2]; [9]
  apparent Kd: 26.8 nM
MS2 coat protein [2]; [10]
  apparent Kd: 32.6 nM

## AUCGCACCUGGUGAUACCAGCGUUUGCUCGCGACAUGAGGAUCACCCAUGUGGCCAGUGAUGCCCUUGGCAGCAUGGUCGGUGCA
MS2 coat protein [2]; [9]
  apparent Kd: 317 nM
MS2 coat protein [2]; [10]
  apparent Kd: 45.4 nM

## UAGGUGAUCUUCAACGGAAAACGUUGUGAUACCAGCCAACAAUACGGCCCUUGGCAGCACAUGAGGAUCACCCAUGUGUACACCG
MS2 coat protein [2]; [7]
  apparent Kd: 29.4 nM
MS2 coat protein [2]; [8]
  apparent Kd: 193 nM

## UUUGAGAUAACAGAUACCAGCGUGUUAUAAAACAUGAGGAUCACCCAUGUAGUGAUCAAGCGCCCUUGGCAGCUGGUAUUUUAGG
MS2 coat protein [2]; [9]
  apparent Kd: 95.2 nM
MS2 coat protein [2]; [10]
  apparent Kd: 210 nM

## CCUGCGUUUCUUUUCUUUCGCAGGAAUGAUACCAGUAGGGAAACCUACCCUUGGCAGCAUGGGACAUGAGGAUCACCCAUGUUUU
MS2 coat protein [2]; [9]
  apparent Kd: 166 nM
MS2 coat protein [2]; [10]
  apparent Kd: 33.4 nM

## CUAUAAGUAACUGAUACCAGUGUACUGACAUGAGGAUCACCCAUGUUGGGUUUUGUUGUACACCCUUGGCAGCAGAAUCUUGUAG
MS2 coat protein [2]; [7]
  apparent Kd: 62.1 nM
MS2 coat protein [2]; [8]
  apparent Kd: 85 nM
